Laboratory results as given in ChEMBL document CHEMBL1127602, “Synthesis and tissue biodistribution of [omega-11C]palmitic acid. A novel PET imaging agent for cardiac fatty acid metabolism” (J Med Chem, 1994).
Values joined by “and” are separate entries in the source; they are usually repeats but may differ in a detail not shown here. Equal values may be shown once.

How the values were obtained:
Rattus norvegicus [1] = test: Biodistribution in rat blood after 1 hr of intravenous injection at a dose of […]; type: ADME, organism-based; conditions: in vivo
Outline: (§1)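 Female Sprague–Dawley rats (140–160 g, four per time point), fed ad lib, ether-anesthetized just before injection. Radiotracer bound to human serum albumin in ethanol–saline, given by femoral vein (≈50 μCi/rat). Rats sacrificed at 5, 10, 15, 30 or 60 min. Tissues excised and weighed, activity measured by γ-counting, expressed as %ID/g.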

Rattus norvegicus [2] = test: Biodistribution in rat blood after 10 min of intravenous injection at a dose of […]; type: ADME, organism-based; conditions: in vivo; outline: as §1
Rattus norvegicus [3] = test: Biodistribution in rat blood after 15 min of intravenous injection at a dose of […]; type: ADME, organism-based; conditions: in vivo, 0.25 h; outline: as §1
Rattus norvegicus [4] = test: Biodistribution in rat blood after 30 min of intravenous injection at a dose of […]; type: ADME, organism-based; conditions: in vivo, 0.5 h; outline: as §1
Rattus norvegicus [5] = test: Biodistribution in rat blood after 5 min of intravenous injection at a dose of […]; type: ADME, organism-based; conditions: in vivo; outline: as §1
Rattus norvegicus [6] = test: Biodistribution in rat heart after 1 hr of intravenous injection at a dose of […]; type: ADME, organism-based; conditions: in vivo; outline: as §1
Rattus norvegicus [7] = test: Biodistribution in rat heart after 10 min of intravenous injection at a dose of […]; type: ADME, organism-based; conditions: in vivo; outline: as §1
Rattus norvegicus [8] = test: Biodistribution in rat heart after 30 min of intravenous injection at a dose of […]; type: ADME, organism-based; conditions: in vivo, 0.5 h; outline: as §1
Rattus norvegicus [9] = test: Biodistribution in rat liver after 1 hr of intravenous injection at a dose of […]; type: ADME, organism-based; conditions: in vivo; outline: as §1
Rattus norvegicus [10] = test: Biodistribution in rat liver after 10 min of intravenous injection at a dose of […]; type: ADME, organism-based; conditions: in vivo; outline: as §1
Rattus norvegicus [11] = test: Biodistribution in rat liver after 15 min of intravenous injection at a dose of […]; type: ADME, organism-based; conditions: in vivo, 0.25 h; outline: as §1
Rattus norvegicus [12] = test: Biodistribution in rat liver after 30 min of intravenous injection at a dose of […]; type: ADME, organism-based; conditions: in vivo, 0.5 h; outline: as §1
Rattus norvegicus [13] = test: Biodistribution in rat liver after 5 min of intravenous injection at a dose of […]; type: ADME, organism-based; conditions: in vivo; outline: as §1
Rattus norvegicus [14] = test: Biodistribution in rat lung after 1 hr of intravenous injection at a dose of […]; type: ADME, organism-based; conditions: in vivo; outline: as §1
Rattus norvegicus [15] = test: Biodistribution in rat lung after 10 min of intravenous injection at a dose of […]; type: ADME, organism-based; conditions: in vivo; outline: as §1
Rattus norvegicus [16] = test: Biodistribution in rat lung after 15 min of intravenous injection at a dose of […]; type: ADME, organism-based; conditions: in vivo, 0.25 h; outline: as §1
Rattus norvegicus [17] = test: Biodistribution in rat lung after 30 min of intravenous injection at a dose of […]; type: ADME, organism-based; conditions: in vivo, 0.5 h; outline: as §1
Rattus norvegicus [18] = test: Biodistribution in rat lung after 5 min of intravenous injection at a dose of […]; type: ADME, organism-based; conditions: in vivo; outline: as §1
Rattus norvegicus [19] = test: Biodistribution in rat muscle after 1 hr of intravenous injection at a dose of […]; type: ADME, organism-based, Muscle tissue; conditions: in vivo; outline: as §1
Rattus norvegicus [20] = test: Biodistribution in rat muscle after 10 min of intravenous injection at a dose of […]; type: ADME, organism-based, Muscle tissue; conditions: in vivo; outline: as §1
Rattus norvegicus [21] = test: Biodistribution in rat muscle after 15 min of intravenous injection at a dose of […]; type: ADME, organism-based, Muscle tissue; conditions: in vivo, 0.25 h; outline: as §1
Rattus norvegicus [22] = test: Biodistribution in rat muscle after 30 min of intravenous injection at a dose of […]; type: ADME, organism-based, Muscle tissue; conditions: in vivo, 0.5 h; outline: as §1
Rattus norvegicus [23] = test: Biodistribution in rat muscle after 5 min of intravenous injection at a dose of […]; type: ADME, organism-based, Muscle tissue; conditions: in vivo; outline: as §1
Rattus norvegicus [24] = test: Biodistribution in rat heart after 5 min of intravenous injection at a dose of […]; type: ADME, organism-based; conditions: in vivo; outline: as §1
Rattus norvegicus [25] = test: Biodistribution in rat kidney after 1 h of intravenous injection at a dose of […]; type: ADME, organism-based; conditions: in vivo; outline: as §1
Rattus norvegicus [26] = test: Biodistribution in rat kidney after 10 min of intravenous injection at a dose of […]; type: ADME, organism-based; conditions: in vivo; outline: as §1
Rattus norvegicus [27] = test: Biodistribution in rat kidney after 15 min of intravenous injection at a dose of […]; type: ADME, organism-based; conditions: in vivo, 0.25 h; outline: as §1
Rattus norvegicus [28] = test: Biodistribution in rat kidney after 30 min of intravenous injection at a dose of […]; type: ADME, organism-based; conditions: in vivo, 0.5 h; outline: as §1
Rattus norvegicus [29] = test: Biodistribution in rat kidney after 5 min of intravenous injection at a dose of […]; type: ADME, organism-based; conditions: in vivo; outline: as §1
Rattus norvegicus [30] = test: Biodistribution in rat heart after 15 min of intravenous injection at a dose of […]; type: ADME, organism-based; conditions: in vivo, 0.25 h; outline: as §1

SMILES: CCCCCCCCCCCCCCCC(=O)O [PALMITIC ACID]
- ID/g (Rattus norvegicus [1]): 0.237% and 0.157%
- ID/g (Rattus norvegicus [2]): 0.171% and 0.13%
- ID/g (Rattus norvegicus [3]): 0.31% and 0.373%
- ID/g (Rattus norvegicus [4]): 0.43% and 0.329%
- ID/g (Rattus norvegicus [5]): 0.25% and 0.116%
- ID/g (Rattus norvegicus [6]): 1.159% and 0.792%
- ID/g (Rattus norvegicus [7]): 1.372% and 1.08%
- ID/g (Rattus norvegicus [8]): 1.813% and 0.941%
- ID/g (Rattus norvegicus [9]): 6.944% and 4.853%
- ID/g (Rattus norvegicus [10]): 8.38% and 8.36%
- ID/g (Rattus norvegicus [11]): 8.195% and 6.252%
- ID/g (Rattus norvegicus [12]): 8.25% and 5.62%
- ID/g (Rattus norvegicus [13]): 8.189% and 5.94%
- ID/g (Rattus norvegicus [14]): 1.154% and 1.08%
- ID/g (Rattus norvegicus [15]): 1.427% and 1.272%
- ID/g (Rattus norvegicus [16]): 1.165% and 1.246%
- ID/g (Rattus norvegicus [17]): 1.423% and 1.173%
- ID/g (Rattus norvegicus [18]): 1.353% and 0.945%
- ID/g (Rattus norvegicus [19]): 0.237% and 0.194%
- ID/g (Rattus norvegicus [20]): 0.198% and 0.179%
- ID/g (Rattus norvegicus [21]): 0.221% and 0.166%
- ID/g (Rattus norvegicus [22]): 0.222% and 0.198%
- ID/g (Rattus norvegicus [23]): 0.197% and 0.183%
- ID/g (Rattus norvegicus [24]): 1.675% and 0.996%
- ID/g (Rattus norvegicus [25]): 1.166% and 1.238%
- ID/g (Rattus norvegicus [26]): 1.184% and 1.343%
- ID/g (Rattus norvegicus [27]): 1.105% and 1.184%
- ID/g (Rattus norvegicus [28]): 1.28% and 1.301%
- ID/g (Rattus norvegicus [29]): 1.154% and 0.994%
- ID/g (Rattus norvegicus [30]): 0.981% and 1.011%
